Data: ChEMBL document CHEMBL1134460, “Terminally alkylated polyamine analogues as chemotherapeutic agents” (J Med Chem, 2001)

What was measured:
[1] = target: Diamine acetyltransferase 1 (Homo sapiens, UniProt P21673); assay: Effect of 10 uM on spermine/spermidine-N-acetyltransferase (SSAT) induction in non-SCLC cells; assay type: cell-based
In short: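 NCI H157 non-small-cell lung tumor cells were exposed to 10 μM analogue. SSAT activity was assayed and expressed as pmol product/mg protein/min, then as fold increase over untreated control cells.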

NCH82 [2] = assay: Cytokinetic effects on H82 small-cell lung tumor line (SCLC) after 96-h treatment; assay type: functional, Homo sapiens
NCI-H157 [3] = assay: (§1) Effect of exposure of H157 non-SCLC to compound (<10 uM) for 96-h, on natural polyamines and accumulation of the compound; No significant change; assay type: functional, cell-based; settings: Homo sapiens
In short: (§2)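 H157 non-SCLC cells were treated with 10 μM analogue. Cellular putrescine, spermidine and spermine, plus the intracellular analogue, were quantified and compared with untreated control cells.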

[4] = target: T1, S-adenosylmethionine decarboxylase proenzyme (Rattus norvegicus, UniProt P17708); assay: Inhibition of rat liver form of S-adenosyl-methionine decarboxylase enzyme
T1 sequence (P17708 whole entry): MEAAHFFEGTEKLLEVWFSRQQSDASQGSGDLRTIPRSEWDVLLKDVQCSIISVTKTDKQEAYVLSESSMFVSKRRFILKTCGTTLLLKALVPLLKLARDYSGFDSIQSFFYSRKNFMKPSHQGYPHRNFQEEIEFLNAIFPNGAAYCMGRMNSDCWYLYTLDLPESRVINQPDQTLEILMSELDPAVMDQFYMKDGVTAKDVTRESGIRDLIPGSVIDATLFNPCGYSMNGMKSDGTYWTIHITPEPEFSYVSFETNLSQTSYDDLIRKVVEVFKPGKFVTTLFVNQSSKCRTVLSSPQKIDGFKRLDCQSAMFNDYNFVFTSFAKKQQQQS

Trypanosoma brucei [5] = assay: In vitro growth Inhibitory activity against K243 Strain of Trypanosoma brucei.; assay type: functional, organism-based
In short: (§3)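 In vitro growth inhibition was run against T. b. brucei LAB EATRO 110 and T. b. rhodesiense KETRI 243, KETRI 243 As-10-3 and KETRI 269. […] ">100" means no appreciable inhibition up to the highest concentration tested.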

Trypanosoma brucei [6] = assay: In vitro growth Inhibitory activity against LAB 110 Strain of Trypanosoma brucei; assay type: functional, organism-based; in short: as §3
Trypanosoma brucei [7] = assay: in vivo growth inhibition of Trypanosoma brucei was determined; assay type: functional, organism-based
Cricetinae gen. sp. = assay: […] activity was determined against Leishmania donovani in hamsters; assay type: functional, Cricetulus griseus
NCI-H157 [8] = assay: In vitro activity against H157 non-small-cell lung tumor line (non-SCLC) cultures.; assay type: functional, cell-based; settings: Homo sapiens
NCH82 [9] = assay: In vitro activity against H82 small-cell lung tumor line (SCLC) cultures.; assay type: functional, cell-based; settings: Homo sapiens
NCI-H157 [10] = assay: Antitumor activity was determined against H157 cell line; assay type: functional, cell-based; settings: Homo sapiens
Mus musculus = organism: Mus musculus; assay: […] activity was determined against Leishmania donovani in mice (Mus musculus); assay type: functional
[11] = target: S-adenosylmethionine decarboxylase (Homo sapiens) (UniProt P17707); assay: Inhibition of Inhibition of human form of S-adenosyl-methionine decarboxylase enzyme (AdoMet-DC); set-up: concentration or dose not given beside the values; settings: concentration not given here
NCI-H157 [12] = assay: Effect of exposure of H157 non-SCLC to compound (<10 uM) for 96-h, on natural polyamines and accumulation of the compound; Decrease; assay type: functional, cell-based; settings: Homo sapiens; in short: as §2
[13] = target: T2, Ornithine decarboxylase (Homo sapiens) (UniProt P11926); assay: Inhibition of ornithine decarboxylase (ODC); set-up: concentration or dose not given beside the values; settings: concentration not given here
T2 sequence (whole entry): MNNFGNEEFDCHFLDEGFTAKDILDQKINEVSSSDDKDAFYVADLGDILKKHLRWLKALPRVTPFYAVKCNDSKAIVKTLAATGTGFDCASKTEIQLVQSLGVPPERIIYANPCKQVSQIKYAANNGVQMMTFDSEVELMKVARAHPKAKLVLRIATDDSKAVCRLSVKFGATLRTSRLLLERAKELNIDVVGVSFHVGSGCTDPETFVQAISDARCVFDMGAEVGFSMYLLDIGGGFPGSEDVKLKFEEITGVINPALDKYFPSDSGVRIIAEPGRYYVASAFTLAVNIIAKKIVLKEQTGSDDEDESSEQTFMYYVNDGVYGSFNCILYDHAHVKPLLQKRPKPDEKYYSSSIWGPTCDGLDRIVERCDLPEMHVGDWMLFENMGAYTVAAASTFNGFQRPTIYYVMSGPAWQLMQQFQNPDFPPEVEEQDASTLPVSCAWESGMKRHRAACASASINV

NCI-H157 [14] = assay: Effect of exposure of H157 non-SCLC (<10 uM) for 96-h, and accumulation of compound was determined; assay type: functional, Homo sapiens
NCI-H157 [15] = assay: as §1; assay type: functional, cell-based; settings: Homo sapiens; remark: listed apart in the source
Trypanosoma brucei [16] = assay: in vivo inhibition of trypanosomal brucei growth was determined; assay type: functional, organism-based

Diamine acetyltransferase 1, sequence (P21673 whole entry): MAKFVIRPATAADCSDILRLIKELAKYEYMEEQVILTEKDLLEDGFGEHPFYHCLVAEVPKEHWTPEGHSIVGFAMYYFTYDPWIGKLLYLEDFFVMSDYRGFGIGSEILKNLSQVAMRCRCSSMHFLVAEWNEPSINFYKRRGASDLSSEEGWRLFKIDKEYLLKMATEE

`CCNCCCNCCCN1CCCCCC1` was tested, and the Induction [1] was under 50, the Effect (NCH82 [2]) was 0 and the “Effect on polyamine pools” value (NCI-H157 [3]) was “No significant change”.
Work on `NC/C=C\NC[C@@H]1O[C@H](n2cnc3c(N)ncnc32)[C@@H](O)[C@H]1O` yielded a Ki [4] of 560 nM.
In the case of `N[C@@H]1C=C[C@H](NCCCNCC2CC2)C1`, the IC50 (Trypanosoma brucei [5]) is reported as over 100000 nM and the IC50 (Trypanosoma brucei [6]) is reported as over 100000 nM.
Work on `C[S+](C[C@@H]1O[C@H](n2cnc3c(N)ncnc32)[C@@H](O)[C@H]1O)C1C=CC(ON)C1` (some centres undefined) yielded an IC50 (Trypanosoma brucei [7]) of 900 nM.
Work on `c1ccc(CNCCCNCCCCCCCNCCCNCc2ccccc2)cc1` yielded an ED50 (Cricetinae gen. sp.) of 1 mg/kg, an IC50 (NCI-H157 [8]) of 500 nM and an IC50 (NCH82 [9]) of 1700 nM. The IC50 (NCI-H157 [10]) was 500 nM and the ED50 (Mus musculus) was 2.5 mg/kg.
`CCNCCCN[C@H]1C=C[C@@H](N)CCC1` was tested, and the IC50 (Trypanosoma brucei [5]) was over 100000 nM and the IC50 (Trypanosoma brucei [6]) was over 100000 nM.
In the case of `CCNCCCNCCCNCCCNCC1CCCCC1`, the inhibition [11] is reported as under 50%, the Induction [1] is reported as under 50 and the “Effect on polyamine pools” value (NCI-H157 [12]) is reported as “Decrease”. The inhibition [13] was under 50% and the Amount (NCI-H157 [14]) was >20 nM (mg of protein)-1.
For `CCNCCCNCCCNCCCNCC1CCC1`, the Induction [1] was over 500, the “Effect on polyamine pools” value (NCI-H157 [12]) was “Decrease” and the inhibition [13] was over 50%. The Amount (NCI-H157 [14]) was >20 nM (mg of protein)-1.
In the case of `CCNCCCNCCCCCCCNCCCNCC1CCCCCC1`, the NC (NCI-H157 [15]) is reported as “No significant change”, the inhibition [11] is reported as under 50% and the Induction [1] is reported as 0. The inhibition [13] was under 50% and the Amount (NCI-H157 [14]) was <20 nM (mg of protein)-1.
In the case of `C[S+](C[C@@H]1O[C@H](n2cnc3c(N)ncnc32)[C@@H](O)[C@H]1O)C1C=CC(N)C1` (some centres undefined), the IC50 (Trypanosoma brucei [16]) is reported as 5200 nM.
For `CCNCCCNCCCNCCCNCC1CCCC1`, the inhibition [11] was over 50%, the Induction [1] was over 500 and the “Effect on polyamine pools” value (NCI-H157 [12]) was “Decrease”. For the same compound, the inhibition [13] was over 50% and the Amount (NCI-H157 [14]) was >20 nM (mg of protein)-1.
Compound `CCNCCCN[C@@H]1CCC[C@H](N)CC1` has an IC50 (Trypanosoma brucei [5]) of over 100000 nM and an IC50 (Trypanosoma brucei [6]) of over 100000 nM.
For `CCNCCCNCCCNC1CCCCCC1`, the Induction [1] was over 50, the “Effect on polyamine pools” value (NCI-H157 [12]) was “Decrease” and the inhibition [13] was under 50%.
